# Measurements reported in BindingDB's records for doi:10.1021/jm0303608 (University of Florida, 2004).
# How the values were obtained:
# Melanocortin receptor 3 = Melanocortin receptor 3 (Mus musculus, UniProt P33033); assay: Effective concentration against mouse Melanocortin 3 receptor
# Method in brief: (§1)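 HEK-293 cells stably expressing the mouse receptor (calcium phosphate transfection, G418 1 mg/mL selection) were transfected with 4 μg CRE/β-galactosidase reporter. EC50 came from nonlinear least-squares fit; at least three independent experiments.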
# Melanocortin receptor 4 = Melanocortin receptor 4 (Mus musculus, UniProt P56450); assay: Effective concentration against mouse melanocortin MC4 receptor; method in brief: as §1
# Chain of Melanocortin receptor 4 (P56450 whole entry): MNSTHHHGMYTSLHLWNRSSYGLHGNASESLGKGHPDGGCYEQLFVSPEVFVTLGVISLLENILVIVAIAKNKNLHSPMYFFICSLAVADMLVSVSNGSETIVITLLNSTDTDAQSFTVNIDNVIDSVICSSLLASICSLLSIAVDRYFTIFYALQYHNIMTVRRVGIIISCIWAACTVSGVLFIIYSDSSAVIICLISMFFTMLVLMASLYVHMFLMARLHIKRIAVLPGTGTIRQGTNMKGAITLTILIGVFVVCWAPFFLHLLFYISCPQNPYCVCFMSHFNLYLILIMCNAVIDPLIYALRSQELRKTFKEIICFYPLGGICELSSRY
# Chain of Melanocortin receptor 3 (P33033 whole entry): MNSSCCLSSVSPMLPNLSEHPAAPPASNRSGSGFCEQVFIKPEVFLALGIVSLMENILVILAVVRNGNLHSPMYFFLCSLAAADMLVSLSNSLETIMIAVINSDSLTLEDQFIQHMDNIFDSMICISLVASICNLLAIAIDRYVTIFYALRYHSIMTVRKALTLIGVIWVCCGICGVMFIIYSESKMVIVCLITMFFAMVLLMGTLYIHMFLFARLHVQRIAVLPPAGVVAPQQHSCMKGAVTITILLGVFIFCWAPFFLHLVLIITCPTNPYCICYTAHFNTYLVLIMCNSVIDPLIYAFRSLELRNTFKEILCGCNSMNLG
Compound,Kd (Melanocortin receptor 3) [µM],Kd (Melanocortin receptor 4) [µM]
C[C@@H]1NC(=O)[C@@H](CC(N)=O)NC(=O)[C@H](Cc2ccccc2)NC(=O)[C@@H](Cc2ccccc2)NC(=O)[C@H](CCCNC(=N)N)NC(=O)[C@@H](NC(=O)[C@@H](N)Cc2ccc(O)cc2)CC(=O)NC(C(=O)NN[C@H](Cc2ccc(O)cc2)C(=O)C(N)=O)NC(=O)C(=O)[C@@H](Cc2ccccc2)NC1=O (stereo partly drawn) [Tyr-c[Asp-Arg-Phe-Phe-Asn-Ala-Phe-Dpr]-Tyr-NH2],2,
C[C@@H]1NC(=O)[C@H](CC(N)=O)NC(=O)[C@H](Cc2ccccc2)NC(=O)[C@H](Cc2ccccc2)NC(=O)[C@H](CCCNC(=N)N)NC(=O)[C@@H](NC(=O)[C@@H](N)Cc2ccc(O)cc2)CC(=O)NC[C@@H](C(=O)N[C@@H](Cc2ccc(O)cc2)C(N)=O)NC(=O)[C@H](Cc2ccccc2)NC1=O [Tyr-c[Asp-Arg-Phe-Phe-Asn-Ala-Phe-Dpr]-Tyr-NH2],,1.26
